Sampled rows, rich in hits. Any-hit rate of the full collection: about 1%.
Yeast eIF2B: GCN4-lacZ reporter reduction in eIF2B-epsilon mutant yeast, primary screen, S. cerevisiae, eIF2B-epsilon R284H, Beta-Glo luminescence; inhibition, % at 25 µM (by protocol); 27,000 tested, 0.91% active; AID 688, 2007;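 active means mutant luminescence inhibited past about 50% while wild type luminescence and mutant growth stay under set limits, limit read from the data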
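Assay system: yeast eIF2B-epsilon R284H mutant carrying GCN4–beta-galactosidase fusion / Buffer or medium: YPD / Incubation: 16 h growth with compound at 30 °C, 90 min Beta-Glo step / Detection: Beta-Glo luminescence after Z-buffer lysis, growth by 595 nm absorbance / Read-out: % inhibition of reporter signal and growth versus controls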
Yeast growth tox: yeast growth toxicity, wild-type and mutant, primary screen, cytotoxicity control for eIF2B function restoration project, wild-type and eIF2Bepsilon R284H mutant, A595 | S. cerevisiae wild-type growth, A595 turbidity, 16 h | 30,000 tested, 0.3% active | growth inhibition, % at 25 µM (by protocol);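 active means mutant and wild-type yeast strains alike exhibit over 30% growth inhibition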;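 further: 0% = untreated cell controls and 100% = YPD media blanks without cells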
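System: S. cerevisiae wild-type or eIF2Bepsilon-R284H mutant strain; times: 16 h growth with compound, 30 °C; signal: absorbance at 595 nm (turbidity); measure: growth inhibition (%) versus cell controls and blanks; compound: 25 µM single dose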
Active calls of the source: *; nt = not tested or not shown; ! = not active in a repeat.

SMILES	Yeast eIF2B	Yeast growth tox
COc1ccc(CCNC(=O)c2ccc(N3CCCC3=O)cc2)cc1OC	56*	-10
COC(=O)c1nn(-c2ccc3c(c2)CCN3C(C)=O)cc1O	77*	-9
CN(CC(=O)Nc1ccccn1)S(=O)(=O)c1ccc(Cl)cc1	0	-10
Cc1cc(C)cc(NS(=O)(=O)c2ccc3[nH]c(=O)[nH]c3c2)c1	52*	0
O=S(=O)(NCCc1ccccc1F)c1cccc(S(=O)(=O)N2CCOCC2)c1	-24	-6
O=C(Nc1ccncc1)c1cc2ccccc2oc1=O	50*	9
CCS(=O)(=O)c1ccc2oc(SCC(=O)NC(C)C3CC4CCC3C4)nc2c1 (stereo not given)	-30	2
O=C1CCC([N+](=O)[O-])C(c2ccc(Cl)cc2)N1 (stereo not given)	5	2
O=C(/C=C/c1ccccc1Cl)c1cccnc1	nt	48*
CCCCCC(=O)N(O)C1CC(=O)N(c2ccccc2)C1=O (stereo not given)	47	38*
CC1C2=C(CCCC2=O)N(c2cccc3ccccc23)C2=C1C(=O)CCC2	34	4
c1ccc(-c2cc(-c3nn4c(-c5ccco5)nnc4s3)c3ccccc3n2)cc1	72*	-15
COC(=O)c1ccc(NS(=O)(=O)N(C)C)cc1	60*	-7
CCOCC(=O)Nc1ccc(F)c(F)c1	12	0
CC(=O)NCC(=O)N(C)C(C(=O)Nc1ccc(C(C)C)cc1)c1ccccc1 (stereo not given)	nt	21
COc1cc(S(=O)(=O)N(Cc2ccc(C)cc2)Cc2ccco2)ccc1-n1cnnn1	13	-13
Oc1c(CN2CCOCC2)cc(-c2ccccc2)cc1CN1CCOCC1	6	39
O=C(NCc1cccnc1)C1CCCN(Cc2cnn(-c3ccccc3)c2-n2cccc2)C1 (stereo not given)	1	18
CCCCN(C)CCCNC(=O)c1ccc(N2CCCC2=O)cc1	6	-2
CCN(CC)c1nc2c(s1)C(=O)CC(C)(C)C2	12	6
CCn1c(SCc2cccc(C)c2)nnc1-c1ccc(C)cc1	16	4
CCOC(=O)c1nn(-c2cccc(Cl)c2)c2nc(CC(C)C)c(C#N)c(=O)n12	50*	1
CCOC(=O)N1CCN(C(=O)c2nn(-c3cc(OC)cc(OC)c3)c(=O)c3ccccc23)CC1	57*	-26
N#Cc1c(N2CCOCC2)nc(-c2ccco2)c2c1CCCC2	57*	-3
Cc1cc(Cl)ccc1N=c1ssnc1Cl	2	79*
SMILES	Yeast eIF2B	Yeast growth tox
Cc1c(N=Cc2c(O)n(Cc3ccco3)c(=O)c3ccccc23)c(=O)n(-c2ccccc2)n1C	51*!	-20
CCC(C)Sc1nc(O)c(Cc2ccccc2)c(=O)[nH]1 (stereo not given)	-4	0
Cc1ccc(-c2cc(-c3ccccc3Cl)[nH]n2)c(O)c1	30	64*
Cc1cc(NC(=O)c2ccc(NC(=O)CC(C)C)cc2)no1	22	27
CC(=O)Oc1ccc(NC(=O)Cc2ccccc2)cc1	58*	14
CCCC(=O)NCCc1ccc(F)cc1	20	13
C=CCn1c(SCc2nc3ccccc3[nH]2)nnc1-c1cccc(OC)c1	-6	-10
CC(Oc1ccc(C(=O)NC2CCCCC2)cc1)C(=O)O (stereo not given)	nt	1
Cc1c(O)c(CN2CCCC2)cc2c1oc(=O)c1ccccc12	58*	-2
Cc1cc(C)c(NC(=O)CSc2nnc(Cc3cccn3C)n2-c2ccc(F)cc2)c(C)c1	60*	3
COc1cccc(NC(=O)CN(c2ccc(C)cc2)S(=O)(=O)c2c(C)nn(C)c2C)c1	53*	1
O=C(O)CC(c1ccc(Cl)cc1)n1cccc1 (stereo not given)	23	19
COCCOC(=O)CC1=NC(=O)CS1	1	21
CCOC(=O)CN(C(=O)Cn1nnc(-c2ccc(OC)cc2)n1)C(C(=O)NC1CCCC1)c1ccc(F)cc1 (stereo not given)	17	16
CCC1=NC(c2ccccc2OC)N(O)C1(C)C (stereo not given)	7	1
CCOC(=O)c1c(NC(=O)c2c(Br)cnn2CC)sc(C)c1C	26	-17
COc1cc2cc(C(c3nnnn3C3CCCCC3)N(C)C3CCCCC3)c(=O)[nH]c2cc1OC (stereo not given)	45	-3
Cc1ccc(Cn2c(=O)n(Cc3ccco3)c(=O)c3ccccc32)cc1	22	7
COc1ccc(OCCOC(=O)c2ccc(-n3cnnn3)cc2)cc1	10	8
CC1(C)CC(=O)C=C(Nc2ccccc2F)C1	20	17
CC(=O)/C(C(=N)N1CCN(c2cccc(Cl)c2)CC1)=C(\C)O	61*	nt
O=C(c1nc(-c2ccccc2)n(-c2ccccc2)n1)N1CCN(S(=O)(=O)c2ccccc2)CC1	11	-3
COc1ccc(C2C=C(c3ccc(Cl)cc3)Nc3nc(NC(C)=O)nn32)cc1 (stereo not given)	1	19
C=CCNc1nnc(SC2CC(=O)N(c3ccc(OCCC)cc3)C2=O)s1 (stereo not given)	2	60*
COc1ccc(Oc2c(-c3ccc(O)cc3O)n[nH]c2C)cc1	-1	6
SMILES	Yeast eIF2B	Yeast growth tox
Cc1ccc(NC2CC(=O)N(Cc3ccccc3)C2=O)cc1 (stereo not given)	nt	28
CN(C)c1nc(N(C)C)nc(N(C#N)CCOc2ccccc2)n1	50*	nt
Cc1cc(NC(=O)C(=O)NCCN2CCN(C(=O)c3cccs3)CC2)ccc1Br	-35	-30
Cc1ccc(Cl)cc1NC(=O)COC(=O)C12CC3CC(CC(C3)C1)C2	31	4
N/C(Cc1ccc(Cl)cc1)=N\OC(=O)c1ccccc1	0	71*
CC1(C)CC(=O)c2cc(OCC(=O)NCCCN3CCN(c4ccccc4F)CC3)ccc2O1	52*	-17
COCC(=O)Nc1ccc(Nc2ccccc2)cc1	-9	31*
Clc1ccc2c(c1)C(N1CCNCC1)Cc1ccccc1S2 (stereo not given)	41	86*
COc1cccc(Oc2cn[nH]c2-c2ccc(OC)cc2O)c1	66*	-9
COc1ccc(-c2nn(CC(=O)N(C)C)c(=O)c3ccccc23)cc1	14	-5
CCCOC(=O)c1ccc(Oc2cn[nH]c2-c2ccc(OC)cc2O)cc1	29	60*
COc1cc(OC)cc(-n2nc(C(=O)N3CC(C)CC(C)C3)c3ccccc3c2=O)c1 (stereo not given)	-18	-5
CCCCCC(=O)Nc1ccc(N2CCN(C(=O)CCC)CC2)cc1	5	-4
CC1CCN(S(=O)(=O)c2ccc3ncn(CC(=O)N(C)Cc4ccccc4)c(=O)c3c2)CC1	-3	17
O=C(NC1CCCCC1)c1ccc(S(=O)(=O)N2CCCC2)cc1	40	35*
Cc1oc2cc3c(C(=O)N4CCN(c5ccccc5)CC4)c(C)oc3cc2c1C(=O)N1CCN(c2ccccc2)CC1	31	-22
CCOC(=O)C(C(=O)OCC)C(C(=O)OCC)N1CCOCC1 (stereo not given)	5	33*
CC(C)(C)NC(=O)C1CCN(C(=O)c2ccc(Br)cc2)CC1	24	-4
c1ccc2c(-n3cccn3)cccc2c1	-4	35
Cc1nc(SCC(=O)NCCc2ccc(Cl)cc2)nc(C)c1C	nt	3
Cc1cccc(C)c1NC(=O)CSc1nc(-c2ccco2)cc(C(F)(F)F)n1	17	-11
CC(C)NC(=O)c1ccc(OC2CSC2)cc1	-8	-7
COc1ccc2c(c1)c(=O)cc(C)n2CC(=O)NCc1ccco1	27	20
CN(Cc1ccccc1)C1CC(=O)N(c2ccc(C(=O)O)cc2)C1=O (stereo not given)	-7	-1

Bioassay records as filed in PubChem BioAssay.
